# Source: ChEMBL document CHEMBL1135578, “Rhodacyanine dyes as antimalarials. 1. Preliminary evaluation of their activity and toxicity” (J Med Chem, 2002)
# What was measured:
# [1] = system: Plasmodium falciparum; test: In vitro antimalarial activity against chloroquine-sensitive Plasmodium falciparum FCR3; type: functional, organism-based
# In short: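 In vitro growth of chloroquine-sensitive P. falciparum FCR-3 read as EC50; some entries are given as EC70 values (% parasite growth observed) where noted.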
# [2] = system: FM3A; test: Cytotoxicity against mouse mammary tumor FM3A cells representing a model of host; type: functional, cell-based
# In short: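 Growth of mouse mammary tumor FM3A cells, used as a host model, read as EC50; some entries are given as lower-effect ECx values (% growth observed) where noted.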
# [3] = system: FM3A; test: (§1) Selective toxicity- EC50 value of FM3A / EC50 value of Plasmodium falciparum; type: cell-based; settings: mouse, fm3a
# In short: (§2)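 Ratio computed as EC50 in FM3A cells divided by EC50 against P. falciparum FCR-3.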
# [4] = as §1; type: cell-based; settings: mouse, FM3A cells; read-out: Toxicity ratio; in short: as §2
EC50 [1] [nM],EC50 ([1]; Plasmodium falciparum) [nM],Compound,EC50 ([2]; fm3a) [nM],Toxicity ratio [3],"EC50 ([2]; Mus musculus, FM3A) [nM]",selectivity ratio [4]
> 38,,C=CCn1c(=O)/c(=C2\Sc3ccccc3N2C)s/c1=C\c1cccc[n+]1C [listing 1 of 2 here],,,,
26,,CCn1c(=O)/c(=C2\Sc3ccccc3N2C)s/c1=C\c1cccc[n+]1C.[Cl-],16000,620,,
,56,CCn1c(=O)/c(=C2\Sc3ccccc3N2C)s/c1=C\c1cccc(-c2ccccc2)[n+]1C,,,1900,34
,31,CN1/C(=c2\s/c(=C\c3cccc[n+]3C)n(Cc3ccccc3)c2=O)Sc2ccccc21,,,800,26
23,,CCn1c(=O)/c(=C2\Sc3ccccc3N2C)s/c1=C\c1cccc[n+]1C.Cc1ccc(S(=O)(=O)[O-])cc1,11000,480,,
,3700,CC[N+]1=C(SC)S/C(=C2/Sc3ccccc3N2C)C1=O,,,,
,66,CCn1c(=O)/c(=C2\Sc3cc(C(F)(F)F)ccc3N2C)s/c1=C\c1cccc[n+]1CC,,,4200,64
,4.6,CCn1c(=O)/c(=C2\Sc3ccccc3N2C)s/c1=C\c1ccc2ccccc2[n+]1C,,,580,130
,230,CCn1c(=O)/c(=C2\SCCN2C)s/c1=C\c1cccc[n+]1C,,,> 34000,> 150
,28,CCn1c(=O)/c(=C2\Sc3ccccc3N2C)s/c1=C\c1cccc[n+]1C,,,14000,500
,45,CN1/C(=c2\s/c(=C\c3cccc[n+]3C)n(C)c2=O)Sc2ccccc21,,,3800,84
22,,CCn1c(=O)/c(=C2\Sc3ccccc3N2C)s/c1=C\c1cccc[n+]1C.[OH-],13000,590,,
,> 28000,CCN1C(=O)/C(=C2\Sc3ccccc3N2C)SC1=S,,,,
,56,CCn1c(=O)/c(=C2\Sc3ccccc3N2C)s/c1=C\c1cc[n+](C)cc1,,,> 24000,> 430
,240,CCn1c(=O)/c(=C2\C=Cc3ccccc3N2C)s/c1=C\c1cccc[n+]1C,,,,
,70,CCn1c(=O)/c(=C2\Sc3ccccc3N2C)s/c1=C\c1cccc[n+]1CC,,,15000,210

EC50 [1] [nM],EC50 ([1]; Plasmodium falciparum) [nM],Compound,EC50 ([2]; fm3a) [nM],Toxicity ratio [3],"EC50 ([2]; Mus musculus, FM3A) [nM]",selectivity ratio [4]
,680,CCn1c(=O)/c(=C2\Sc3ccccc3N2C)s/c1=C\c1cccc[n+]1CCCCC(=O)O,,,> 18000,> 26
,14,C=CCn1c(=O)/c(=C2\Sc3ccccc3N2C)s/c1=C\c1cc[n+](C)cc1,,,6700,480
,240,CN1/C(=C\c2cccc[n+]2C)Sc2ccccc21,,,,
12,,C=CCn1c(=O)/c(=C2\Sc3ccccc3N2C)s/c1=C\c1cccc[n+]1C [listing 2 of 2 here],,,12000,1000
,50,CN1/C(=c2\s/c(=C\c3cc[n+](C)cc3)n(Cc3ccccc3)c2=O)Sc2ccccc21,,,810,16
,1500,CC[n+]1ccccc1/C=c1\s/c(=C2/Sc3ccccc3N2C)c(=O)n1CCCCC(=O)O,,,> 17000,> 11
,43,CCn1c(=O)/c(=C2\Sc3ccc4ccccc4c3N2C)s/c1=C\c1cccc[n+]1CCO,,,5000,120
,7.8,CCn1c(=O)/c(=C2\Sc3ccccc3N2C)s/c1=C\c1cc[n+](C)c2ccccc12,,,680,87
,520,CCN1C(=O)CS/C1=C\c1sc2ccccc2[n+]1CC,,,,
,210,CCn1c(=O)/c(=C2\Sc3ccccc3N2C)s/c1=C\c1cccc[n+]1CCO,,,> 17000,> 81
,350,CCn1c(=O)/c(=C2\C=CC=CN2C)s/c1=C\c1cccc[n+]1C,,,,
,,CCN(CC)CCCC(C)Nc1ccnc2cc(Cl)ccc12 (stereo not given) [CHLOROQUINE],,,,1800
,17,CN(C)c1ccc2nc3ccc(N(C)C)cc3[s+]c2c1 [METHYLENE BLUE ANHYDROUS],,,1100,65
,,C=C[C@H]1C[N@@]2CC[C@H]1C[C@H]2[C@H](O)c1ccnc2ccc(OC)cc12 [QUININE],,,,910
,300,COC(=O)c1ccccc1-c1c2ccc(=N)cc-2oc2cc(N)ccc12 [RHODAMINE123],,,10000,33
